Experimental data from ChEMBL document CHEMBL3352023, “C-terminal residue optimization and fragment merging: discovery of a potent Peptide-hybrid inhibitor of dengue protease” (ACS Med Chem Lett, 2014).

How the values were obtained:
Genome polyprotein = Genome polyprotein (dengue virus type 2, UniProt P12823); assay: Inhibition of Dengue virus serotype 2 NS2B-NS3 protease by homogeneous fluorimetric assay
[1] = target: Genome polyprotein (dengue virus type 2) (UniProt P12823); assay: Inhibition of Dengue virus serotype 2 NS2B-NS3 protease at 50 uM by homogeneous fluorimetric assay
[2] = target: Prothrombin (Homo sapiens) (UniProt P00734); assay: Inhibition of thrombin (unknown origin) at 25 uM by homogeneous fluorimetric assay
[3] = target: Genome polyprotein (West Nile virus) (UniProt P06935); assay: Inhibition of West Nile virus […] NS2B-NS3 protease at 50 uM by homogeneous fluorimetric assay
Chain of Genome polyprotein (West Nile virus) (P06935 whole entry): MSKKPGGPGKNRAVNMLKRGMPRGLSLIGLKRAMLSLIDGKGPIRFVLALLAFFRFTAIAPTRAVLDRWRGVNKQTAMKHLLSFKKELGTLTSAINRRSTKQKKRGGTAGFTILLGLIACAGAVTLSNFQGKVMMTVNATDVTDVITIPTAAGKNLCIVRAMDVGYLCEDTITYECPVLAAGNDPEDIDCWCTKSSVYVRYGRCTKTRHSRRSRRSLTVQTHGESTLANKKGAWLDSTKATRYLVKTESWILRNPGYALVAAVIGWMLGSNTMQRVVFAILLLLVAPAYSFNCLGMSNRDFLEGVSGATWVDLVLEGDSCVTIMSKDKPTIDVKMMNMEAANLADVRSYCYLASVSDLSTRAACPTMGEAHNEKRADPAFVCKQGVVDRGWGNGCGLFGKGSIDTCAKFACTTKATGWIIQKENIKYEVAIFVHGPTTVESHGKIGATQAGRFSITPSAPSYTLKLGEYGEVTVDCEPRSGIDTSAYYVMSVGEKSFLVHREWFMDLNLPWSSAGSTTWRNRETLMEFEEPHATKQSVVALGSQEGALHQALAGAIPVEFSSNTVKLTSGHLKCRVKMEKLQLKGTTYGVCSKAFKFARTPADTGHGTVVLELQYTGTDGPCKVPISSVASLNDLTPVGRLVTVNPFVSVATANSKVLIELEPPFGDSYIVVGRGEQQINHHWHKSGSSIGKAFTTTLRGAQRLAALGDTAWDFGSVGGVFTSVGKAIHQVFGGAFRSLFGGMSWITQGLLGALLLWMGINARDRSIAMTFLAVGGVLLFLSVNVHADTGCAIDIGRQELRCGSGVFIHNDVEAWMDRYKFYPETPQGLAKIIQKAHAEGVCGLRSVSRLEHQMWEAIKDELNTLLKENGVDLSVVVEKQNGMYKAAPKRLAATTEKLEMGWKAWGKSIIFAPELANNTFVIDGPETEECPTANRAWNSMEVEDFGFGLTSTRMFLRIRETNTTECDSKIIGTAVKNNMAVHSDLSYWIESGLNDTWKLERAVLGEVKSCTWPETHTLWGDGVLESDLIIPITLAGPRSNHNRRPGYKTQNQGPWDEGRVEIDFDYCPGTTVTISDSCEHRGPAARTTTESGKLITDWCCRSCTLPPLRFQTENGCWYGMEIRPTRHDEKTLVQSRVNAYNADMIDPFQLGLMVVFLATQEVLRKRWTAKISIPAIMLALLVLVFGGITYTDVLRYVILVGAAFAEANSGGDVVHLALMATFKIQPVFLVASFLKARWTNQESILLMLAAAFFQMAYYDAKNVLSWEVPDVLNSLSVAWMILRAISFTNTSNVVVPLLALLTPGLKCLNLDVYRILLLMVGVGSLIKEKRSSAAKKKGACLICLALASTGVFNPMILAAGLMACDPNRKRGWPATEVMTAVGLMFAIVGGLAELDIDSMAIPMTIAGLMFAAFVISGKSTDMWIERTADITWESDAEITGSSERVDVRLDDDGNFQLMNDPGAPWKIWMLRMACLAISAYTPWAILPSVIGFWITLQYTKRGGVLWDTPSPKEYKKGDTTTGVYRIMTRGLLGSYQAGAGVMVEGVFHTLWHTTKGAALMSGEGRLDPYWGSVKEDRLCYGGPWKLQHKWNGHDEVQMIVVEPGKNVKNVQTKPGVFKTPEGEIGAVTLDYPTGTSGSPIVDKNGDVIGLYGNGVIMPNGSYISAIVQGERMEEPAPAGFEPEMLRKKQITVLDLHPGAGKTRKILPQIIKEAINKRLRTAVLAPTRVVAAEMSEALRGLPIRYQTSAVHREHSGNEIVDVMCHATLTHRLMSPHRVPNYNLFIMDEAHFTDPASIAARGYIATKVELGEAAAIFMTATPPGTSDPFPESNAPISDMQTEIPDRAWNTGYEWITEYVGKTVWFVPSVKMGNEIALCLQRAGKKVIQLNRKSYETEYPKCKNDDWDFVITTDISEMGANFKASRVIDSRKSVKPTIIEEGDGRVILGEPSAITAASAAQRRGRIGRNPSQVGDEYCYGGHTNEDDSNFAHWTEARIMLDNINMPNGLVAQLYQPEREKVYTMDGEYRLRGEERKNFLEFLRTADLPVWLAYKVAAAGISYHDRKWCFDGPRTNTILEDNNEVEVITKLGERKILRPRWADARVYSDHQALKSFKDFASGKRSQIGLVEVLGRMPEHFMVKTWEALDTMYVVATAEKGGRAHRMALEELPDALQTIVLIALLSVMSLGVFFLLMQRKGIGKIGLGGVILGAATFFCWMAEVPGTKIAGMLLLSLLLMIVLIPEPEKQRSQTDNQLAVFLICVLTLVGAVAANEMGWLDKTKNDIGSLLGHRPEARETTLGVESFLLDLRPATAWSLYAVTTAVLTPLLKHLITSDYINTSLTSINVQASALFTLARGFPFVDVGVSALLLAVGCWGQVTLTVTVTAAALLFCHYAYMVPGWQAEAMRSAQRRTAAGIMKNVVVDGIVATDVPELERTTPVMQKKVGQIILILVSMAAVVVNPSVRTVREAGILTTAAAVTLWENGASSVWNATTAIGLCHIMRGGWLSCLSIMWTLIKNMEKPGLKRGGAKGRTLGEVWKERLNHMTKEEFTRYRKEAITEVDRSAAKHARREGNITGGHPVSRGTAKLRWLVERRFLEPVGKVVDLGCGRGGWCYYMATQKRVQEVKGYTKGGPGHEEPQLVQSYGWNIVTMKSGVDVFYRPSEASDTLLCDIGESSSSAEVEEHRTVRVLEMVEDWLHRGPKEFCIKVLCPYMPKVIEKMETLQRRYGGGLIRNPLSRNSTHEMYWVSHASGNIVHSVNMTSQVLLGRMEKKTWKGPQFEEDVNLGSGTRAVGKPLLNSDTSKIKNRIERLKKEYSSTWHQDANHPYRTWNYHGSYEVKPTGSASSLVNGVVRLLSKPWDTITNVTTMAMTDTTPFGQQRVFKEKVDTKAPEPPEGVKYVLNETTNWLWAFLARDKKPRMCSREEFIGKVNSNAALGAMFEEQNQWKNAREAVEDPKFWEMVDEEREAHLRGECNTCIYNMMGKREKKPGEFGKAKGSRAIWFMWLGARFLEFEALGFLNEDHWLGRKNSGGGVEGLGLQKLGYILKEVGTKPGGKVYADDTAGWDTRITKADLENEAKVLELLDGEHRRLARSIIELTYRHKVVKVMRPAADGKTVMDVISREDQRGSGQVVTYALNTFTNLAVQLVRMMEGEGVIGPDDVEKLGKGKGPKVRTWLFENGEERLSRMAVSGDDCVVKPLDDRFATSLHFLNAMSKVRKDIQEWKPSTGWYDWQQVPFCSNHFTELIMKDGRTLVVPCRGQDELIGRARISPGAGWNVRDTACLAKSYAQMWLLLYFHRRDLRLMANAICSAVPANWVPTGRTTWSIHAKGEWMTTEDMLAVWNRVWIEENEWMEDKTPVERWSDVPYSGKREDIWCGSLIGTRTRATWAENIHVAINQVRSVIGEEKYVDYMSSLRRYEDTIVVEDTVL
Summary of the method: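 WNV NS2B-NS3 protease percent inhibition, homogeneous fluorimetric assay: enzyme 150 nM, inhibitor 50 μM, substrate 50 μM (Km = 212 μM); triplicate, SD below 10%.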

[4] = target: Genome polyprotein (dengue virus type 2) (UniProt P12823); assay: Competitive inhibition of Dengue virus serotype 2 NS2B-NS3 protease by aprotinin competition fluorescence assay
Summary of the method: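 Active-site binding checked by aprotinin competition: fluorescence decrease followed with increasing inhibitor concentration, then aprotinin added to test recovery of fluorescence.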

SMILES: N=C(N)NCCC[C@H](NC(=O)c1ccc(/C=C2\SC(=O)N(C3CCCC3)C2=O)cc1)C(=O)N[C@@H](CCCCN)C(=O)N[C@H](C(N)=O)c1ccccc1
- IC50 (Genome polyprotein): 0.6 µM
- inhibition [1]: 99.6%
- inhibition [2]: 9.2%
- inhibition [3]: 98.4%
- inhibition [4]: Dose-dependent effect
